Test results taken from ChEMBL document CHEMBL1145088, “Ascochlorin derivatives as ligands for nuclear hormone receptors” (J Med Chem, 2003).

Experiments:
U2OS (Homo sapiens) = experiment: Concentration required for inhibition of U2OS cell growth
[1] = biological target: T1, Nuclear receptor subfamily 1 group I member 2 (Homo sapiens, UniProt O75469); experiment: Minimum effective concentration required to activate pregnane X receptor (PXR)
T1 sequence (O75469 whole entry): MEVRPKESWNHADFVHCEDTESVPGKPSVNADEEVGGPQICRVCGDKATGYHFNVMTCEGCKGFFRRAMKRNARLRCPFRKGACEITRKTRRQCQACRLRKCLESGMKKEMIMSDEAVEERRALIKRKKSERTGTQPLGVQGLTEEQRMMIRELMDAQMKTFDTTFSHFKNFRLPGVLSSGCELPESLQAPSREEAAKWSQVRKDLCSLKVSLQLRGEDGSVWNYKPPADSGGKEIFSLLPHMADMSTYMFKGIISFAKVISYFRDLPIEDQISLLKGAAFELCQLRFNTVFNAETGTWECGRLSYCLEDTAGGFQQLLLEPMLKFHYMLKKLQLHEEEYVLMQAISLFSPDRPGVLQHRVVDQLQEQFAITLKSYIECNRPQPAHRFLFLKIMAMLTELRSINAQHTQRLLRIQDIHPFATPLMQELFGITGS

Estrogen receptor beta = Estrogen receptor beta (Homo sapiens, UniProt Q92731); experiment: Minimum effective concentration required to activate Estrogen receptor 2 (ER beta); Not detected
Estrogen receptor = biological target: T2, Estrogen receptor (Homo sapiens, UniProt P03372); experiment: Minimum effective concentration required to activate Estrogen receptor 1 (ER alpha); Not detected
T2 sequence (P03372 whole entry): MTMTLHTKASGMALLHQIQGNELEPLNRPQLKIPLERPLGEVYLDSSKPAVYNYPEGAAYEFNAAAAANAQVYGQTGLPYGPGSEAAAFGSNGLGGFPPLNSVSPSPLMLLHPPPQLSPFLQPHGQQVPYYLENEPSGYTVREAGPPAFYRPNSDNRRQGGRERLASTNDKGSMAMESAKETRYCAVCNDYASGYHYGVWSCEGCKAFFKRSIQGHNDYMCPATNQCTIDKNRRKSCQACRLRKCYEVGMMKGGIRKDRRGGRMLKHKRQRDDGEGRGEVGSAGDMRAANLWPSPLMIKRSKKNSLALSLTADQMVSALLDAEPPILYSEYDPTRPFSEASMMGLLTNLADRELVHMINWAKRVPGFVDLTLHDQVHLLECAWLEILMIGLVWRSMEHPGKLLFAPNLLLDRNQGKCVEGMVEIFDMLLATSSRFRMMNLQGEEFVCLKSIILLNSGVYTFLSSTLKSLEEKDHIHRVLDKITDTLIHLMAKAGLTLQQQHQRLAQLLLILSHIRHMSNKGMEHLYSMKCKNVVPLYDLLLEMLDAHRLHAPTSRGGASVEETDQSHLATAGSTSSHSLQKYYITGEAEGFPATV

[2] = biological target: T3, Peroxisome proliferator-activated receptor gamma (Homo sapiens) (UniProt P37231); experiment: Minimum effective concentration required to activate Peroxisome proliferator activated receptor gamma (PPAR gamma)
T3 sequence (whole entry): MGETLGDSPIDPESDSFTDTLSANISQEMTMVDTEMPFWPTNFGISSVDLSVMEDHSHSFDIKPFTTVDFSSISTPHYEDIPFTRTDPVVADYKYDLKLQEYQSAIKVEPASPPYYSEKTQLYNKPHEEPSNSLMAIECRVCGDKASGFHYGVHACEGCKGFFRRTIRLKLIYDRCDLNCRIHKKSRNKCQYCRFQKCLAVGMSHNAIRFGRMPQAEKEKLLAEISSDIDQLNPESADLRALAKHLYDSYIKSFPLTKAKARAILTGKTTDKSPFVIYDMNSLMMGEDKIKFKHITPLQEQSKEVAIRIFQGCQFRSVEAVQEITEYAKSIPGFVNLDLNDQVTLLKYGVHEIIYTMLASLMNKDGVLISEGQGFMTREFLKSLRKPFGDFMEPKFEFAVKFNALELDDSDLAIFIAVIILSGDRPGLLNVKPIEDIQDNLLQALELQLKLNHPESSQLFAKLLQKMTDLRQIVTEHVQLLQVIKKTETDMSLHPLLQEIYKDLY

[3] = biological target: T3, Peroxisome proliferator-activated receptor gamma (Homo sapiens); experiment: Minimum effective concentration required to inhibit Peroxisome proliferator activated receptor gamma (PPAR gamma)
[4] = biological target: T1, Nuclear receptor subfamily 1 group I member 2; experiment: Minimum effective concentration required to inhibit pregnane X receptor (PXR)
Summary of the method: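 U2OS cells (1 × 10^6 per 10 cm dish) were calcium-phosphate transfected with the receptor expression vector (2 µg; Gal4 fusions for PXR and PPARα), the matching reporter (4 µg) and pCMV-β-galactosidase (4 µg). They were cultured 12 h, PBS-washed, given fresh medium 4 h, trypsinized and exposed to drugs 20 h. Luciferase/CAT activity normalized to β-galactosidase as stimulation index; triplicate cultures.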

Sequence of Estrogen receptor beta (Q92731 whole entry): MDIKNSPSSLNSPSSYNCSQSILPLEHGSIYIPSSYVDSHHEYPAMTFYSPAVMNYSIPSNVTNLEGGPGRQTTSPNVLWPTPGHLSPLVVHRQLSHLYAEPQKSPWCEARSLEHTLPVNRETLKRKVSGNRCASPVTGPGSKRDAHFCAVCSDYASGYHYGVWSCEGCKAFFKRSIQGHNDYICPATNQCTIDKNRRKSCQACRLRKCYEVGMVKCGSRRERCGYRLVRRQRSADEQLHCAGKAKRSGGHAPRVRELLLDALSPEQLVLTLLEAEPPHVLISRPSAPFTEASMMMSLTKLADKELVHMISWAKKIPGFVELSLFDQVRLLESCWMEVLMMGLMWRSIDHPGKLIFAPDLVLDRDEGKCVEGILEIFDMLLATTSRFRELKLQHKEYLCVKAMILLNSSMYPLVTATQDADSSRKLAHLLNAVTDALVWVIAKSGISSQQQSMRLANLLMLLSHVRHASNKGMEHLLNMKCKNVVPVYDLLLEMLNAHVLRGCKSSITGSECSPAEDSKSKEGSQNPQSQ

SMILES	IC50 (U2OS (Homo sapiens)) [µM]	MEC [1] [µM]	MEC (Estrogen receptor beta)	MEC (Estrogen receptor)	MEC [2] [µM]	MEC [3] [µM]	MEC [4] [µM]
CC(/C=C/[C@@]1(C)[C@H](C)CCC(=O)[C@@H]1C)=C\Cc1c(O)c(C=O)c(C)c(Cl)c1OCC(=O)O	56	30	Not Active	Not Active	30	–	–
C/C(=C\Cc1c(O)c(C=O)c(C)c(Cl)c1OCC(=O)O)CC/C=C(\C)[C@@H]1CC(=O)C(C)(C)O1	32	30	Not Active	Not Active	–	–	–
CC(/C=C/[C@@]1(C)[C@H](C)CCC(=O)[C@@H]1C)=C\Cc1c(O)c(C=O)c(C)c(Cl)c1OC(=O)c1ccccn1	–	–	–	–	–	3	1
COc1c(C=O)c(C)c(Cl)c(OC(=O)c2cccnc2)c1C/C=C(C)/C=C/[C@@]1(C)[C@H](C)CCC(=O)[C@@H]1C	37	10	Not Active	Not Active	100	–	–
COc1c(C=O)c(C)c(Cl)c(OC(=O)c2ccncc2)c1C/C=C(C)/C=C/[C@@]1(C)[C@H](C)CCC(=O)[C@@H]1C	–	–	–	–	–	0.3	3
COc1c(C=O)c(C)c(Cl)c(OC(=O)c2ccccn2)c1C/C=C(C)/C=C/[C@@]1(C)[C@H](C)CCC(=O)[C@@H]1C	–	–	–	–	–	30	1
COc1c(C=O)c(C)c(Cl)c(OCC(=O)O)c1C/C=C(C)/C=C/[C@@]1(C)[C@H](C)CCC(=O)[C@@H]1C	56	3	Not Active	Not Active	3	–	–
Cc1c(C=O)cc2c(c1Cl)OC(C)(/C=C/[C@]1(C)C(C)C(=O)CC[C@H]1C)CC2 (some centres not stated)	18	1	Not Active	Not Active	–	–	–
Cc1c(Cl)c2c(c(O)c1C=O)CC(CC(C)(O)/C=C/[C@@]1(C)[C@H](C)CCC3(OCCO3)[C@@H]1C)O2 (some centres not stated)	18	3	Not Active	Not Active	–	–	–
C/C(=C\Cc1c(O)c(Cl)c(C)c(C=O)c1O)CC/C=C(\C)[C@@H]1CC(=O)C(C)(C)O1 [ASCOFURANONE]	3.2	3	Not Active	Not Active	–	–	–
COc1c(C=O)c(C)c(Cl)c(O)c1C/C=C(\C)CC/C=C(\C)[C@@H]1CC(=O)C(C)(C)O1	18	1	Not Active	Not Active	30	–	–
COc1c(C=O)c(C)c(Cl)c(O)c1C/C=C(C)/C=C/[C@@]1(C)[C@H](C)CCC(=O)[C@@H]1C	5.6	1	Not Active	Not Active	10	–	–
Cc1c(Cl)c(O)c2c(c1C=O)OC(C)(/C=C/[C@]1(C)C(C)C(=O)CC[C@H]1C)CC2 (some centres not stated)	56	3	Not Active	Not Active	–	–	–
COc1c(Cl)c(C)c(C(=O)O)c(OC)c1C/C=C(C)/C=C/[C@@]1(C)[C@H](C)CCC(=O)[C@@H]1C	56	1	Not Active	Not Active	–	–	–

Continued by falling IC50 (U2OS (Homo sapiens)), values first:

IC50 (U2OS (Homo sapiens)) [µM]	MEC [1] [µM]	MEC (Estrogen receptor beta)	MEC (Estrogen receptor)	MEC [2] [µM]	MEC [3] [µM]	MEC [4] [µM]	SMILES
10	1	Not Active	Not Active	–	–	–	COc1c(Cl)c(C)c(C=O)c(OC)c1CC1OC1(C)/C=C/[C@@]1(C)[C@H](C)CCC(=O)[C@@H]1C (some centres not stated)
10	1	Not Active	Not Active	10	–	–	CC(/C=C/[C@@]1(C)[C@H](C)CCC(=O)[C@@H]1C)=C\Cc1c(O)c(C=O)c(C)c(Cl)c1OC(=O)c1ccncc1
10	1	Not Active	Not Active	–	–	–	COc1c(C=O)c(C)c(Cl)c(OC(C)=O)c1C/C=C(\C)CC/C=C(\C)[C@@H]1CC(=O)C(C)(C)O1
10	10	Not Active	Not Active	–	–	–	C/C(=C\Cc1c(O)c(C=O)c(C)c(Cl)c1OC(=O)c1ccncc1)CC/C=C(\C)[C@@H]1CC(=O)C(C)(C)O1
10	10	Not Active	Not Active	–	–	–	C/C(=C\Cc1c(O)c(C=O)c(C)c(Cl)c1OC(=O)c1cccnc1)CC/C=C(\C)[C@@H]1CC(=O)C(C)(C)O1
10	1	Not Active	Not Active	–	–	–	CC(=O)Oc1c(Cl)c(C)c(C=O)c(O)c1C/C=C(\C)CC/C=C(\C)[C@@H]1CC(=O)C(C)(C)O1
5.6	1	Not Active	Not Active	–	–	–	COc1c(Cl)c(C)c(C=O)c(O)c1C/C=C(\C)CC/C=C(\C)[C@@H]1CC(=O)C(C)(C)O1
4.7	3	Not Active	Not Active	10	–	–	CC(/C=C/[C@@]1(C)[C@H](C)CCC(=O)[C@@H]1C)=C\Cc1c(O)c(C=O)c(C)c(Cl)c1OC(=O)c1cccnc1
3.2	10	Not Active	Not Active	–	–	–	C/C(=C\Cc1c(O)c(C=O)c(C)c(Cl)c1OC(=O)CCCC(=O)O)CC/C=C(\C)[C@@H]1CC(=O)C(C)(C)O1
3.2	1	Not Active	Not Active	3	–	–	CCOC(=O)COc1c(Cl)c(C)c(C=O)c(OC)c1C/C=C(C)/C=C/[C@@]1(C)[C@H](C)CCC(=O)[C@@H]1C
1.8	1	Not Active	Not Active	–	–	–	COc1c(Cl)c(C)c(C=O)c(O)c1C/C=C(C)/C=C/[C@@]1(C)[C@H](C)CCC(=O)[C@@H]1C
0.6	1	Not Active	Not Active	10	–	–	CC(/C=C/[C@@]1(C)[C@H](C)CCC(=O)[C@@H]1C)=C\Cc1c(O)c(C=O)c(C)c(Cl)c1OC(=O)CCCC(=O)O
